# Most compounds without a hit are left out; they make up all but 1.7% or so of the library.
# CSN inh – inhibitors of human CSN-mediated cullin deneddylation; Q92905; Purified CSN, SCF-Nedd8-OG deneddylation, fluorescence polarization; inhibition, % at 12.5 µM; hit rate 0.38% among 360,000;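 active = pattern-corrected inhibition above about 35%, with an unprinted fluorescence ratio check between 0.5 and 1.5, limit read from the data, passing the limit was not always enough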
#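 assay system = purified human Csn5 enzyme expressed in HEK293T cells | amount = 0.24 nM enzyme | buffer or medium = Tris/NaCl/DTT buffer, pH 7.5 | reagent = 10 nM SCFSkp2-Nedd8OG | compound = one concentration, 12.5 µM, 0.25% DMSO | times = 90 min reaction at room temperature | signal = FP | read-out basis = % inhibition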
# Rpn11 inh – inhibitors of human proteasome Rpn11; human 26S proteasome, Ub4-pepOG fluorescence polarization; 20S core pre-blocked with epoxomicin; O00487; inhibition, % at 20 µM; AID 588493; hit rate 0.59% among 360,000;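 active = inhibition at 20 µM, scaled to each plate's controls, above about 33%, limit read from the data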
# Target sequence (O00487 whole entry, looked up): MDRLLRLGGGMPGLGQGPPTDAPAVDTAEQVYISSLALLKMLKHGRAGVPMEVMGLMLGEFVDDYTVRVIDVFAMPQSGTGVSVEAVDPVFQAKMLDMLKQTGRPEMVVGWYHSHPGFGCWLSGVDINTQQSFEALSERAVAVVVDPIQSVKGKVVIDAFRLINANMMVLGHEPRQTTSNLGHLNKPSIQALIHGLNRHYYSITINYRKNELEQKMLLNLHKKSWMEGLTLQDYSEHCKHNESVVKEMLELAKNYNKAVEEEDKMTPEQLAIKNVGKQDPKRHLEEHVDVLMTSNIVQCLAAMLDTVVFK
# HNF4A DNA FP – change in binding of human HNF4 alpha to DNA; HNF4a-FITC DNA binding, fluorescence polarization, 1 h; activity change, % at 10 µM; hit rate 0.3% among 360,000; AID 1224865; in the data active = activity change above about 30%, passing the limit was not always enough
# IDE cell inh – cellular human IDE inhibition; P14735; HEK cells, FAbetaB cleavage, fluorescence polarization; inhibition, % at 5.59 µM; hit rate 0.41% among 320,000; AID 434962;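 active = percent inhibition above the average of all tested compounds plus 3 SD, set per screening campaign, cut at about 16% in these data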;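 also: IDE supplied by intact live HEK cells; FP after avidin binding of uncleaved biotin substrate so inhibition keeps polarization high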
# TPT1 inhibitor – blocks Candida albicans tRNA 2'-phosphotransferase | hit rate 0.81% among 300,000 | recombinant caTPT1, FP RNA substrate dephosphorylation | inhibition, % at 5 µM;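 active = inhibition above the mean of all tested compounds plus 3 SD, set per screening campaign, cut at about 24% in these data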
# IDE act – IDE (human) activation, cell-based | AID 493087 | activation, % at 5.96 µM | HEK cells, FAbeta-B cleavage, fluorescence polarization; 0% vehicle, 100% cell-free pure enzyme wells | hit rate 0.073% among 340,000;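 active = activation above the mean of all tested compounds plus 3 SD, set per screening campaign, cut at about 17% in these data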
# TPT1 inh confirm – confirmation of Candida albicans TPT1 inhibitors | shares compounds with TPT1 inhibitor | recombinant caTPT1, fluorescence polarization, RNase T1 coupled | inhibition, % at 5 µM | hit rate 74% among 2,400 | AID 2149;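 active = inhibition above the primary screen limit, the mean inhibition of all tested compounds plus 3 SD, cut at about 25% in these data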
# RNase T1 inh – blocks Aspergillus oryzae RNase T1, a TPT1 counter-screen. shares compounds with TPT1 inhibitor. RNase T1 cleavage, fluorescence polarization, 1536-well. inhibition, % at 5 µM. hit rate 83% among 2,400. AID 2153;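 active = inhibition above the solvent-only control well mean plus 3 SD, limit set per screening run, cut at about 23% in these data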;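 also: inhibitors block cleavage so intact labeled substrate keeps polarization high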
# Target sequence (P00651 whole entry, looked up): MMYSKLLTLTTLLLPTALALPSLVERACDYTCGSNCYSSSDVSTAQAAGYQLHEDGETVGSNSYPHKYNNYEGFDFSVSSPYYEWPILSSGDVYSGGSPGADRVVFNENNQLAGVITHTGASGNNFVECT
# Hits are given with their value; – = inactive; · = not tested or not shown; + = active, no number.
SMILES,CSN inh,Rpn11 inh,HNF4A DNA FP,IDE cell inh,TPT1 inhibitor,IDE act,TPT1 inh confirm,RNase T1 inh
COc1ccccc1CN1CCC(n2nccc2NC(=O)CCOc2ccccc2)CC1,–,–,–,–,–,–,·,·
Cc1cccc(C(=O)Oc2ccccc2/C=N/Nc2ccc([N+](=O)[O-])cc2)c1,–,–,–,–,39,–,39,51
CN1CCc2c(sc3nc(SCC(N)=O)n(-c4ccc(Cl)cc4)c(=O)c23)C1,–,81.4,43.4,–,85.9,–,64.4,77.9
Cc1c(NC(=O)Cc2noc3ccccc23)cccc1[N+](=O)[O-],–,–,–,–,74,–,–,–
Cc1nc2ccccc2c(=O)n1/N=C/c1c(O)ccc2ccccc12,–,–,–,–,39.2,–,–,–
N#CC(C#N)=C/C(C#N)=C(/N)N1CCN(c2ccc(Cl)cc2)CC1,–,–,–,–,55.8,–,–,–
O=C(C(=O)N1CCN(c2ccccc2F)CC1)c1ccccc1,–,·,–,·,·,·,·,·
O=C1c2ccccc2S(=O)(=O)c2cc(N3CCN(C(=O)c4ccccc4)CC3)ccc21,·,·,·,–,34.6,·,60.6,70.3
Cc1ccc(C(=O)Nc2cccc3[nH]c(C(F)(F)F)nc23)cc1,–,–,–,–,–,–,·,·
CCc1ccccc1NC(=S)NCCSc1ccc(Cl)cc1,–,–,–,–,+,–,–,–
COc1ccc(CCNC(=O)C(C)SCc2ccccc2)cc1 (stereo not given),–,–,–,–,–,–,·,·
COc1cccc(CN2C(=O)c3ccccc3S2(=O)=O)c1,–,–,–,–,–,–,·,·
O=C(COC(=O)c1ccc(Cl)nc1)Nc1ccc2c(c1)OCCO2,–,–,–,–,·,–,·,·
CCc1ccc(-c2cc(C(=O)Nc3c(C)n(C)n(-c4ccccc4)c3=O)c3ccccc3n2)s1,–,–,–,–,25,–,33,43
Cc1ccc(NCc2ccccc2O)cc1,–,–,–,–,–,–,·,·
CCOC(=O)COc1ccc(S(=O)(=O)N2CCN(c3ccccc3F)CC2)cc1,–,–,–,–,109.2,–,–,–
COc1ccc(CNC(=O)CSc2n[nH]c(C)c2[N+](=O)[O-])cc1,–,–,–,–,–,–,·,·
CC1(C)OC(=O)C(=Cc2ccc(-c3ccc(S(N)(=O)=O)cc3)o2)C(=O)O1,–,–,–,–,28.5,–,–,–
Cc1ccc(S(=O)(=O)NCCC(=O)N2CCN(Cc3ccccc3)CC2)cc1,–,–,–,–,–,–,·,·
CCN1C(=O)[C@@H]2Cc3c([nH]c4ccccc34)C(c3cc(OC)c(OC)c(OC)c3)N2C1=S (stereo not given in full),–,·,–,–,58.0,–,64.4,73.2
Cc1ccc(C2C3=C(CCCC3=O)OC3=C2C(=O)CCC3)cc1,–,–,–,–,53.5,–,–,–
Cc1ccc(-n2c(SCC(=O)N3CCOCC3)nnc2-c2cccnc2)cc1,–,–,–,–,–,–,·,·
CCN1C(=O)c2cccc3c(NS(=O)(=O)c4ccc(NC(C)=O)cc4)ccc1c23,–,–,–,–,–,–,·,·
O=C1CSC(=S)N1/N=C/c1c(F)cccc1F,–,–,–,–,–,–,·,·
Cn1c(NCC2CCCCC2)nc2cc(-c3ccsc3)sc2c1=O,–,–,–,·,·,·,·,·
SMILES,CSN inh,Rpn11 inh,HNF4A DNA FP,IDE cell inh,TPT1 inhibitor,IDE act,TPT1 inh confirm,RNase T1 inh
COCCCNc1ccn2nc(-c3ccc(Cl)cc3)cc2n1,–,–,–,·,·,·,·,·
CCCn1c(NC(=O)CCS(=O)(=O)c2ccc(C)cc2)nc2ccccc21,–,–,–,–,46.3,–,58.5,67.7
CN1CCc2c(sc3c2C(=O)NC(c2ccccc2)N3)C1 (stereo not given),–,–,–,–,27.3,–,31.2,44.5
NS(=O)(=O)c1ccc(CNC(=O)c2ccc(C(=O)c3ccccc3)cc2)cc1,–,–,–,–,·,–,·,·
COC(=O)c1sc2cc([N+](=O)[O-])cc(SCC(C)C)c2c1N,–,·,–,–,42.8,–,28.6,40.6
S=C(NCCN1CCOCC1)N/N=C/c1c2ccccc2cc2ccccc12,–,·,–,–,38.0,–,45.7,58.2
CC(OC(=O)/C=C/c1cccc(Cl)c1)C(=O)NC1CCCCC1C (stereo not given),–,–,–,–,–,–,·,·
O=C1NC(=Nc2ccccc2Cl)S/C1=C\c1cc([N+](=O)[O-])ccc1O,–,·,76,–,88,–,99,99
CCN(CC)c1ccc(C=Nc2ccc(C)cc2)c(O)c1,–,–,–,–,–,–,·,·
COc1ccc(Cl)cc1NC(=O)C(C)OC(=O)Cn1cc(C(F)(F)F)ccc1=O (stereo not given),–,–,–,–,·,–,·,·
CCNc1ccc(Br)cc(C(=O)/C=C/c2ccc(Cl)cc2Cl)c1=O,–,–,–,–,68.7,–,84.5,92.4
Cc1ccccc1Cn1cc(S(=O)(=O)c2ccc(C(C)C)cc2)c(=O)c2cc3c(cc21)OCO3,–,–,–,–,–,–,·,·
CCOC(=O)C1=CCC(c2ccccc2)N(S(=O)(=O)c2ccccc2[N+](=O)[O-])C1 (stereo not given),–,–,–,·,·,·,·,·
O=C(Cn1cnc2ccccc21)N/N=C/c1cccc([N+](=O)[O-])c1,–,–,–,–,35.6,–,–,–
COc1ccc(C2=C/C(=C/c3cccnc3)C(=O)O2)cc1OC,–,·,–,–,80.0,–,80.0,84.9
CN(C)/C=C1\SC(=S)N(N2C(=O)C3C4C=CC(C4)C3C2=O)C1=O (stereo not given),–,–,–,–,–,–,·,·
Cc1ccc(-c2nnc(Nc3ccc4c(c3)OCO4)c3ccccc23)cc1S(=O)(=O)NC(C)C,–,–,–,–,52.5,–,–,–
COCCNC(=S)N/N=C/c1c2ccccc2cc2ccccc12,–,–,–,–,39.5,–,50.8,61.0
CC[C@@H](C)[C@H](NC(=O)CNC(=O)Cc1c(C)c2c(cc(C)c3c(C)coc32)oc1=O)C(=O)O,–,–,–,–,50.6,–,–,–
CCOc1ccc(C2=C/C(=C/c3cccnc3)C(=O)O2)cc1,–,–,–,–,82.6,–,69.1,78.3
CCOc1ccc(C2C(C#N)=C(N)SC(N)=C2C#N)c(OCC)c1,–,·,–,–,150.2,–,–,32.2
COC(=O)c1ccc(C)c(NC(=O)CCSc2ccccc2)c1,–,–,–,–,–,–,·,·

# Bioassay records deposited in PubChem BioAssay by several laboratories.
